Data published in ChEMBL document CHEMBL1130854, “Diarylsulfonamides as selective, non-peptidic thrombin inhibitors” (Bioorg Med Chem Lett, 1998).

Experiments:
[1] = Inhibitory activity against trypsin/plasmin/factor Xa
[2] = Compound was tested for the concentration which causes a doubling of the thrombin clotting time of human plasma.; assay type: functional
Summary of the method: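 Human plasma thrombin clotting time measured across inhibitor concentrations (μM). Coagulation time (sec) fitted to y = a + b·x^c, a being the uninhibited clotting time and b, c shape/location parameters. Value taken as the concentration that doubles the clotting time (IC200).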

[3] = target: Prothrombin (Homo sapiens, UniProt P00734); test: Inhibitory activity against thrombin

| Ki [1] [µM] | Ki [3] [µM] | Compound | IC200 [2] [µM] |
| --- | --- | --- | --- |
| > 500 |  | O=S(=O)(Nc1cccc(OCCNc2ccncc2)c1)c1ccccc1 | 2.3 |
| > 500 | 0.023 | Cc1cc(NS(=O)(=O)c2ccccc2)cc(OCCNc2ccncc2)c1 | 0.29 |
| > 500 | 0.18 | Cc1cc(NS(=O)(=O)c2ccccc2)cc(OCCCCN=C(N)N)c1 | 10 |
| > 500 | 2 | Cc1cc(NS(=O)(=O)c2ccccc2)cc(OCCN=C(N)N)c1 | 38 |
| > 500 | 9.9 | Cc1cc(NS(=O)(=O)c2ccccc2)cc(OCCCCCN)c1 | >250 |
| > 500 | 0.63 | Cc1cc(NS(=O)(=O)c2ccccc2)cc(OCCCN=C(N)N)c1 | 10 |
| > 500 | 6.4 | Cc1cc(NS(=O)(=O)c2ccccc2)cc(OCCCCCN=C(N)N)c1 | 188 |
| > 500 | 170 | Cc1cc(NS(=O)(=O)c2ccccc2)cc(OCCCN)c1 | >250 |
| > 500 | 6.5 | Cc1cc(NS(=O)(=O)c2ccccc2)cc(OCCCCN)c1 | 179 |
| > 500 | 240 | Cc1cc(NS(=O)(=O)c2ccccc2)cc(OCCN)c1 | >250 |
| > 500 | 9 | Cc1cc(NS(=O)(=O)c2ccccc2)cc(OCCCCCCN)c1 | >250 |
| > 500 | 7 | Cc1cc(NS(=O)(=O)c2ccccc2)cc(OCCCCCCN=C(N)N)c1 | 237 |
